Tests used:
Macrophage cell line = test: Modulation of 4-HDHA level in human M2 macrophages derived from IL4-polarized human monocyte derived macrophages at 3 uM preincubated for 15 mins followed by Escherichia coli (O6:K2:H1) challenge for 90 mins by LC-MS/MS analysis; format: functional
In short: (§1)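 Monocytes differentiated 6 days with M-CSF (20 ng/ml), then polarized 48 h with IL-4 20 ng/ml (M2). Cells (2 × 10^6) in PBS/1 mM CaCl2 pre-incubated 15 min at 37 °C with 3 µM compound or 0.1% DMSO, then challenged with E. coli O6:K2:H1 (1:50) for 90 min. Lipid mediators extracted by SPE with deuterated internal standards and quantified by UPLC-MS/MS as % of vehicle.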

[1] = molecular target: T1, Polyunsaturated fatty acid 5-lipoxygenase (Homo sapiens) (UniProt P09917); test: Inhibition of 5-LO in human M1 macrophages derived from LPS/IFNgamma-polarized human monocyte derived macrophages assessed as effect on 5,6-diHETE level at 3 uM preincubated for 15 mins followed by Escherichia coli (O6:K2:H1) challenge for 90 mins by LC-MS/MS analysis; set-up: scale not given: the % may be the effect or the level left
T1 sequence (whole entry): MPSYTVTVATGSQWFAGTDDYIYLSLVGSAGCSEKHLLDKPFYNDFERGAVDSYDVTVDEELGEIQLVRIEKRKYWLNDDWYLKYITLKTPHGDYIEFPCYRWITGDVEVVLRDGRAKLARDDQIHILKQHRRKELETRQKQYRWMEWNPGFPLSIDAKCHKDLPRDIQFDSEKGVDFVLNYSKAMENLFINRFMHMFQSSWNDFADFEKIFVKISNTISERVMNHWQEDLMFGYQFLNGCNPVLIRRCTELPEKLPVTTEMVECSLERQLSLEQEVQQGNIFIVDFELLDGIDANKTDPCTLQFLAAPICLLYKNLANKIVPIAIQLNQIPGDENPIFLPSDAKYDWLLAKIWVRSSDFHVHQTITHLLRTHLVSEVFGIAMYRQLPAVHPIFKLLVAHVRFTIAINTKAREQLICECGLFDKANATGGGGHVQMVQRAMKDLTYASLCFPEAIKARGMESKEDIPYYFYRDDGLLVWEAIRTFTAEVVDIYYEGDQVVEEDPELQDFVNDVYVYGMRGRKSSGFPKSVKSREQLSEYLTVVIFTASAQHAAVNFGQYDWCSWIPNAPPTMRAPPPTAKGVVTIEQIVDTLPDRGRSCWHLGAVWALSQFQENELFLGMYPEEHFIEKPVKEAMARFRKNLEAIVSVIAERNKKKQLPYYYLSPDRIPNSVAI
In short: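 Monocytes differentiated 6 days with GM-CSF (20 ng/ml) in RPMI/10% FCS, then polarized 48 h with LPS 100 ng/ml plus IFN-γ 20 ng/ml (M1). Cells (2 × 10^6) in PBS with 1 mM CaCl2 pre-incubated 15 min at 37 °C with 3 µM compound or 0.1% DMSO, then E. coli O6:K2:H1 (1:50) for 90 min. Methanol with deuterated standards added; SPE; UPLC-MS/MS; expressed as % of vehicle.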

[2] = molecular target: T2, Polyunsaturated fatty acid lipoxygenase ALOX12 (Homo sapiens) (UniProt P18054); test: Modulation of 12-LO-mediated 12-HETE level in human M2 macrophages derived from IL4-polarized human monocyte derived macrophages at 3 uM preincubated for 15 mins followed by Escherichia coli (O6:K2:H1) challenge for 90 mins by LC-MS/MS analysis; in short: as §1
T2 sequence (whole entry): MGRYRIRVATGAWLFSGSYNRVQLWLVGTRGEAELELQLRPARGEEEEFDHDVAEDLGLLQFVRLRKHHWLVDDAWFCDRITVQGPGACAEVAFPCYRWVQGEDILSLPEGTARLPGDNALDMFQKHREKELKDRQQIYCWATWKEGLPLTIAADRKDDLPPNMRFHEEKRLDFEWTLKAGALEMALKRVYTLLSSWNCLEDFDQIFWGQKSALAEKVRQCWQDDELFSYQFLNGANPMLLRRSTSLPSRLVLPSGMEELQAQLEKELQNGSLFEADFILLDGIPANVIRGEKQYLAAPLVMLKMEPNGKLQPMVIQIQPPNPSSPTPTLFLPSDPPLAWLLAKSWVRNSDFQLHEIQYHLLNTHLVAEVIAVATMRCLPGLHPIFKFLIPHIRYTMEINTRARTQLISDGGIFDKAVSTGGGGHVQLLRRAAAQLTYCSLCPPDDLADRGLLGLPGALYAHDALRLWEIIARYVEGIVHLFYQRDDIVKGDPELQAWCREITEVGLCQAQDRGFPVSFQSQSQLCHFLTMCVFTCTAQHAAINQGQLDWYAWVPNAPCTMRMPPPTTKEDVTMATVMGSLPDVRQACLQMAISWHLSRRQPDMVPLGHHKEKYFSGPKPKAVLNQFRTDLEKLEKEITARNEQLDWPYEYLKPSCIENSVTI

Homo sapiens = species: Homo sapiens; test: Modulation of LO-mediated RvD5 level in human M2 macrophages derived from IL4-polarized human monocyte derived macrophages at 3 uM preincubated for 15 mins followed by Escherichia coli (O6:K2:H1) challenge for 90 mins by LC-MS/MS analysis; in short: as §1
[3] = molecular target: T3, Polyunsaturated fatty acid lipoxygenase ALOX15 (Homo sapiens) (UniProt P16050); test: Modulation of 15-LO-mediated 15-HEPE level in human M2 macrophages derived from IL4-polarized human monocyte derived macrophages at 3 uM preincubated for 15 mins followed by Escherichia coli (O6:K2:H1) challenge for 90 mins by LC-MS/MS analysis; in short: as §1
T3 sequence (whole entry): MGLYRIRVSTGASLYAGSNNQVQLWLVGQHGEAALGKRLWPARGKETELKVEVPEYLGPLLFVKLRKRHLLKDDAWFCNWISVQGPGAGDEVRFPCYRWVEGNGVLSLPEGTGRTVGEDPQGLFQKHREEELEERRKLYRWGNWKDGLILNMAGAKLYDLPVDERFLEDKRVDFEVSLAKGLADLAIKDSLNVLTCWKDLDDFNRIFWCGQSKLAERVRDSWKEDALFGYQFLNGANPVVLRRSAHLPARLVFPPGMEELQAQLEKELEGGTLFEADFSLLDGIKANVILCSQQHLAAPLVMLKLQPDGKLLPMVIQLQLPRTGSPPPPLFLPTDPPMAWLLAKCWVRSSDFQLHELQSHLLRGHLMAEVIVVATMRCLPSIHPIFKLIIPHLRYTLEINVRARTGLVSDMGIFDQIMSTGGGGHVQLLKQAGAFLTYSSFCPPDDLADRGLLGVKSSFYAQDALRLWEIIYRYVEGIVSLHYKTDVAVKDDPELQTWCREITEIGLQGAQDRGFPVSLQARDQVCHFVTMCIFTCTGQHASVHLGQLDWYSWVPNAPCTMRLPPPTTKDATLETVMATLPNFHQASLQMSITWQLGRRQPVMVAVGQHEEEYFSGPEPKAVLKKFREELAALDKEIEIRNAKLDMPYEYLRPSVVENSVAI

[4] = molecular target: T3, Polyunsaturated fatty acid lipoxygenase ALOX15 (Homo sapiens); test: Modulation of 15-LO-mediated 17-HDHA level in human M2 macrophages derived from IL4-polarized human monocyte derived macrophages at 3 uM preincubated for 15 mins followed by Escherichia coli (O6:K2:H1) challenge for 90 mins by LC-MS/MS analysis; in short: as §1

O=C(O)c1ccc(N(Cc2cccc(OCc3ccccc3)c2)S(=O)(=O)c2ccc(-c3ccccc3)cc2)cc1
Activity (Macrophage cell line): 86%
Activity [1]: 13%
Activity [2]: 151%
Activity (Homo sapiens): 134%
Activity [3]: 125%
Activity [4]: 124%

Source: ChEMBL document CHEMBL4270576, “Discovery of a benzenesulfonamide-based dual inhibitor of microsomal prostaglandin E2 synthase-1 and 5-lipoxygenase that favorably modulates lipid mediator biosynthesis in inflammation” (Eur J Med Chem, 2018)
